Published values of several laboratories.
CHRM2: Muscarinic acetylcholine receptor M2 (CHRM2, Homo sapiens, UniProt P08172)
PNLIP: Pancreatic triacylglycerol lipase (PNLIP, Sus scrofa, UniProt P00591)
TMPRSS13: TMPRSS13 (Homo sapiens, UniProt Q9BYE2)

| SMILES | target | effect on | mode | technique | measurement | value |
| --- | --- | --- | --- | --- | --- | --- |
| [2H]c1c([2H])c([C@]2([2H])CCCN2C(=O)C(C)(C)Oc2ccc3cn[nH]c3c2)c([2H])c([2H])c1C([2H])([2H])[2H] | Receptor-interacting serine/threonine-protein kinase 1 (RIPK1, Homo sapiens, UniProt Q13546) | enzyme activity | inhibitor | – | IC50 | 0.0018 µM |
| O=C1Nc2ccc3ncsc3c2/C1=C/c1cnc[nH]1 | Serine/threonine-protein kinase Nek7 (NEK7, Homo sapiens, UniProt Q8TDX7) | enzyme activity | inhibitor | – | IC50 | 11.9 µM |
| COc1cc2c(cc1OC)CN(CCc1ccc(NC(=O)c3cccc4c(=O)c5cccc(OC)c5[nH]c34)cc1)CC2 | CHRM2 | cell-free assay | – | – | Ki | 0.466 µM |
| OB1OCc2cc(F)ccc21 | Carbapenem-hydrolyzing beta-lactamase KPC (KPC-2, Klebsiella pneumoniae, UniProt Q9F663) | enzyme activity | inhibitor | – | IC50 | 1.1 µM |
| COc1c2c(cc3c1-c1c(cc4c(c1OC)OCO4)C[C@H](C)[C@H](C)C3)OCO2 | PNLIP | enzyme activity | inhibitor | fluorescence | IC50 | 8.65 µM |
| C[C@H](NC(=O)[C@H](CCC(N)=O)NC(=O)CCCCNC(=N)N)C(=O)N[C@@H](CCCNC(=N)N)C(=O)c1nc2ccccc2s1 | TMPRSS13 | cell-free assay | – | – | Ki | 0.033 µM |
| C=CCc1ccc(O)c(-c2cc(CC=C)ccc2O)c1 | PNLIP | enzyme activity | inhibitor | fluorescence | IC50 | 3.24 µM |
| CS(=O)(=O)N[C@@H](CCC(N)=O)C(=O)N[C@@H](Cc1ccccc1)C(=O)N[C@@H](CCCNC(=N)N)C(=O)c1nccs1 | TMPRSS13 | cell-free assay | – | – | Ki | 0.355 µM |
| C[C@H](CCCOS(=O)(=O)O)[C@H]1CC[C@H]2[C@@H]3CC[C@H]4C[C@@H](O)CC[C@]4(C)[C@H]3CC[C@]12C | CHRM2 | cAMP | antagonist | – | IC50 | 9.05 µM |
